Results on 7 compounds are retold here after PMC3320048 (Angiogenesis, 2011).

Series [1] relates to neonatal human dermal fibroblasts (NHDF). In words: LDH release in fibroblasts. In kind it is cell-based. As to conditions: 150 μg/ml, 24 hours, 37°C. In outline:
(§1)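 Cells were grown at 37°C in humidified 5% CO2 and treated at about 50% confluence. Test compound (2 mg/ml stock in H2O) was added at 150 μg/ml in 2% FBS for 24 h at 37°C. LDH release was read with a commercial kit and normalised to background death in untreated cells. 0.1% (v/v) Triton X-100 defined maximal release.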
In general terms: LDH leaks from cells whose membrane has failed.

The subject of series [2] is DU145 subcutaneous xenografts. In words: DU145 tumor treatment study. The format is in vivo, mice. As to conditions: 300 μg i.p. 3x/week. In outline: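 Male athymic nude mice carried 2-week-old subcutaneous DU145 flank xenografts averaging 40 mm3 at the start. They received carrier or test compound (300 μg) intraperitoneally three times per week. Tumour volume was measured with calipers at each treatment time point, and mice were weighed on day 15. Groups were compared by unpaired two-tailed t test or one-way ANOVA with Tukey post hoc test.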

Series [3] concerns human bladder epithelial cells (HBEC). Description: LDH release in epithelial cells. In kind it is cell-based. The conditions noted are these: 150 μg/ml, 24 hours, 37°C. Summed up:
as §1

Series [4] has as its target CLIC1 (Homo sapiens, UniProt O00299). In words: Saturation binding assay. Summed up: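 Copper-coated microtiter wells were coated with 2 μg/ml purified His-tagged human CLIC1. Wells were incubated 1 h at room temperature with varying concentrations of carboxyfluorescein-labelled peptide in TBS with 200 mM n-octyl-β-D-glucoside and 1 mM CaCl2. After TBS washes, fluorescence was read at ex 485/em 520. Signal from His-tagged nucleolin-coated wells was subtracted as non-specific binding. Kd was derived from the binding curves.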

In series [5] the test system is proliferating HUVEC. In words: Cytotoxicity assay. The format is cell-based.
Series [6] concerns HUVEC. Description: Western blot of cytosolic fractions for LC3 and cathepsins. The format is cell-based, human. Summed up:
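Cytosolic fractions came from treated HUVEC using a subcellular fractionation kit. Proteins were resolved by SDS-PAGE, blotted to PVDF and checked for equal loading with 0.05% Ponceau S. Blots were blocked in 5% milk or BSA, probed overnight at 4°C for cathepsin C, cathepsin D and LC3B, and detected by peroxidase secondary antibodies with ECL. Lysosomes were labelled with 100 nM LysoTracker Red for 1 h before paraformaldehyde fixation.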

For series [7], the system named is HUVEC. In words: Flow cytometry assay of CLIC1 cell surface expression in suspended HUVEC. The format is cell-based, human. As to conditions: peptide 300 μM.
Series [8] has as its system fibrinogen. The conditions noted are these: cited from earlier work.
Series [9] deals with fibronectin. The conditions noted are these: cited from earlier work.

Where a SMILES comes first, the peptide text is derived from it. Bridges are numbered along the chain shown (N, C = ends). Where no end group is shown, it is not given here.

With `CC[C@H](C)[C@@H]1NC(=O)[C@H](CC(C)C)NC(=O)CNC(=O)[C@@H](N)CSSC[C@@H](C(=O)O)NC(=O)[C@H](CCC(=O)O)NC(=O)[C@H](CC(N)=O)NC(=O)[C@H](CCCCN)NC(=O)[C@H](CCC(N)=O)NC(=O)[C@H]([C@@H](C)CC)NC1=O` [CLT1] (H-CGLIIQKNEC-OH; disulfide 1-10), in series [1], the “cytotoxicity in fibroblasts (LDH release)” value is reported as “little effect”. Also, in [2] (day 15 of the treatment study), the “body weight of the mice” value is reported as “remained unchanged”. Besides, the “cytotoxicity in epithelial cells (LDH release)” value in series [3] is “little effect”. Moreover, the Kd (commonly the concentration at which binding is half-saturated) in series [4] was 10.2 µM. In addition, the “CLT1-induced cytotoxicity at 4°C” value in series [5] (HUVEC cultured at 4°C versus 37°C, 150 μg/ml, 24 hours, LDH release) was “protected endothelial cells from CLT1-induced cytotoxicity”. In [5] (HUVEC, CLIC1 siRNA versus control siRNA, 24 hours, LDH release), the “cytotoxicity of CLT1 after CLIC1 knockdown” value is on record as “significantly reduced”. The “earliest time at which cytotoxicity was detected” value in [5] (HUVEC, LDH release over time) was 3.5 h.

As to `CO/C1=C\C(C)=C\[C@@H](C)[C@@H](O)[C@@H](C)C/C(C)=C/C=C/[C@H](OC)[C@@H]([C@@H](C)[C@@H](O)[C@H](C)[C@@]2(O)C[C@@H](O)[C@H](C)[C@@H](C(C)C)O2)OC1=O` [bafilomycin A1, reference compound], the “effect of pretreatment on CLT1 cytotoxicity (LDH release)” value in [5] (HUVEC, 20 nM bafilomycin A1 for 1 hour prior to CLT1 25 μg/ml for 24 hours) is “ameliorated cytotoxicity of CLT1”.

In the case of “CGLKIQKNEC (disulfide 1-10 (inferred)) [CLT1-IK1]”, the “LC3-II conversion (autophagy marker)” value in series [6] (HUVEC cytosolic fractions, 7 hours, 7.5–75 μg/ml, immunoblot) is reported as “did not induce”. Moreover, the “lysosome dysfunction (cathepsin C and D leakage, lysotracker)” value in series [6] (HUVEC, 75 μg/ml 24 hours immunoblot, 10 μg/ml fluorescein-conjugated peptide, lysotracker) is given as “did not induce”.

“CNAGESSKNC (disulfide 1-10 (inferred)) [CLT2, reference compound]”: the “tumor growth (tumor volume)” value in [2] (DU145 xenografts, n=12/treatment group) is recorded as “no anti-angiogenic or anti-tumor effects”.

Turning to GRADSP, in series [7], the “effect on CLIC1 cell surface localization induced by CLT1-fibronectin co-aggregates” value was “not by an inactive peptide”.

Take GRGDSP [reference compound]: the “effect on cytotoxic function of CLT1” value in series [5] (HUVEC, peptide 300 μM, 24 hours, LDH release) is on record as “inhibited the cytotoxic function of CLT1”. Further, the “effect on CLIC1 cell surface localization induced by CLT1-fibronectin co-aggregates” value in [7] was “partially inhibited”.

With anginex, in series [8], the “aggregate formation when mixed with fibrinogen” value is listed as “form large insoluble aggregates”. Besides, in series [9], the “aggregate formation when mixed with fibronectin” value is listed as “form large insoluble aggregates”.
